Laboratory results: ChEMBL document CHEMBL1914325, “Largazole and analogues with modified metal-binding motifs targeting histone deacetylases: synthesis and biological evaluation” (2011)
Activity calls are given as the source filed them. No cut-off for these calls is given here.

How the values were obtained:
[1] = molecular target: Histone deacetylase 1 (Homo sapiens) (UniProt Q13547); assay: Inhibition of HDAC1 in human HCT116 cells assessed as increase in histone H3 acetylation at 10 nM after 24 hrs by Western blot analysis; assay type: cell-based; settings: HCT-116
Summary of the method: (§1)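 HCT116 cells treated 24 h with 10 nM, 100 nM or 1 µM compound, with DMSO as vehicle control. Acetylation of histone or α-tubulin was measured by Western blot of whole-cell lysates, detected with infrared dye-conjugated secondary antibodies and infrared scanning.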

[2] = molecular target: Histone deacetylase 1 (Homo sapiens) (UniProt Q13547); assay: Inhibition of HDAC1 in human HCT116 cells assessed as increase in histone H3 acetylation at 1 uM after 24 hrs by Western blot analysis; assay type: cell-based; settings: HCT-116; summary of the method: as §1
[3] = molecular target: T1, Protein deacetylase HDAC6 (Homo sapiens) (UniProt Q9UBN7); assay: Inhibition of HDAC6 in human HCT116 cells assessed as increase in alpha tubulin acetylation at 0.01 to 1 uM after 24 hrs by Western blot analysis; assay type: cell-based; settings: HCT-116; summary of the method: as §1
T1 sequence (whole entry): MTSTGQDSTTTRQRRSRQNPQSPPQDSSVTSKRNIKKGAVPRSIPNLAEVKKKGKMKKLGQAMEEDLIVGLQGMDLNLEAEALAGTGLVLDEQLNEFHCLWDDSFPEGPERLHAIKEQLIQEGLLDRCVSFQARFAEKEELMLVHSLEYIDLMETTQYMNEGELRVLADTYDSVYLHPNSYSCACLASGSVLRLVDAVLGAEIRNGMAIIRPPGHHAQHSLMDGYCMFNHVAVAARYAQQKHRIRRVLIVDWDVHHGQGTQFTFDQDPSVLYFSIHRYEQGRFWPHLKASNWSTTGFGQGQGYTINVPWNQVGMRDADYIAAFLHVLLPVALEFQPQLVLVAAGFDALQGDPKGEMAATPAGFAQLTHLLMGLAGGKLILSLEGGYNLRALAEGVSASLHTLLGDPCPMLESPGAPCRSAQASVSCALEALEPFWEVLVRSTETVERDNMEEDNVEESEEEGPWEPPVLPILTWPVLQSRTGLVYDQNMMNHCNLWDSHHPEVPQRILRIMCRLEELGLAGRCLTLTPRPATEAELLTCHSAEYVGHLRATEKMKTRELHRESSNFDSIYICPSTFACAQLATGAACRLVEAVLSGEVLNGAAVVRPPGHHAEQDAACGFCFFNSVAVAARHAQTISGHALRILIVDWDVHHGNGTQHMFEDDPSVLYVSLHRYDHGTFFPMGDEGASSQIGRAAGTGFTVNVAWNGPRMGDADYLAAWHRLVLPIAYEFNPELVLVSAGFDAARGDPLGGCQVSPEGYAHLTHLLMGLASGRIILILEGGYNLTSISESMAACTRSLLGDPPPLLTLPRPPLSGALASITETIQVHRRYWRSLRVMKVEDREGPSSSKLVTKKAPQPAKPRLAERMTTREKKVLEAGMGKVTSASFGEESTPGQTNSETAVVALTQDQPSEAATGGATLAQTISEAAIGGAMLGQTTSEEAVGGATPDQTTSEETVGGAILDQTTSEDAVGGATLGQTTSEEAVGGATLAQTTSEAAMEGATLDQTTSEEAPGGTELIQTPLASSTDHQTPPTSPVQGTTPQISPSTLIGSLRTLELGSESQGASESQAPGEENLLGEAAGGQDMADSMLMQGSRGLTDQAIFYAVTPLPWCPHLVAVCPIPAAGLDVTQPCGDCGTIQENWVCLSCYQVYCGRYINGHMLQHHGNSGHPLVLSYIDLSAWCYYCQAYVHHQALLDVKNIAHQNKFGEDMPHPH

HCT-116 [4] = assay: Growth inhibition of human HCT116 cells at 5 uM after 96 hrs by MTS assay; assay type: functional, cell-based
Summary of the method: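 HCT116 cells seeded at 3 × 10^4 cells/well in quadruplicate and left to attach overnight. Medium was replaced with fresh medium containing compound at 10 nM, 100 nM, 1 µM or 5 µM, then incubated 96 h at 37 °C in 5% CO2. MTS reagent was added for 1.5 h at 37 °C and absorbance read at 490 nm.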

[5] = molecular target: Histone deacetylase 1 (Homo sapiens) (UniProt Q13547); assay: Inhibition of recombinant HDAC1 at 1 uM after 1 hr by fluorimetric assay
Summary of the method: (§2)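 Fluor de Lys fluorimetric deacetylase assay run per the kit protocol. Inhibitor, enzyme and substrate were incubated 1 h, then developer was added and incubated before reading. Recombinant HDAC1 or HDAC6 was tested at 1 µM inhibitor; HeLa nuclear extract served as the class 1/2 HDAC source. Analogue + substrate + developer was the signal control. Three experiments, each in triplicate; SD of triplicates.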

[6] = molecular target: Histone deacetylase 1 (Homo sapiens) (UniProt Q13547); assay: Inhibition of HDAC1 from human HeLa nuclear extract after 1 hr by fluorimetric assay; summary of the method: as §2
[7] = molecular target: T1, Protein deacetylase HDAC6 (Homo sapiens); assay: Inhibition of recombinant HDAC6 at 1 uM after 1 hr by fluorimetric assay; summary of the method: as §2
[8] = molecular target: T1, Protein deacetylase HDAC6 (Homo sapiens); assay: Inhibition of recombinant human HDAC6 after 1 hr by fluorimetric assay
HCT-116 [9] = assay: Growth inhibition of human HCT116 cells after 96 hrs by MTS assay; assay type: functional; settings: HCT-116, 96 h
Summary of the method: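 HCT116 cells seeded at 3 × 10^4 cells/well in quadruplicate and allowed to attach overnight. Medium then replaced with fresh medium containing compound (10 nM, 100 nM, 1 µM, 5 µM). Cells incubated 96 h at 37 °C, 5% CO2. MTS reagent (CellTiter 96 One Solution) added for 1.5 h at 37 °C, then absorbance read at 490 nm. GI50 estimated from the growth curves.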

[10] = molecular target: Histone deacetylase 1 (Homo sapiens) (UniProt Q13547); settings: HCT-116, 100 nM

Histone deacetylase 1 (Homo sapiens), sequence (Q13547 whole entry): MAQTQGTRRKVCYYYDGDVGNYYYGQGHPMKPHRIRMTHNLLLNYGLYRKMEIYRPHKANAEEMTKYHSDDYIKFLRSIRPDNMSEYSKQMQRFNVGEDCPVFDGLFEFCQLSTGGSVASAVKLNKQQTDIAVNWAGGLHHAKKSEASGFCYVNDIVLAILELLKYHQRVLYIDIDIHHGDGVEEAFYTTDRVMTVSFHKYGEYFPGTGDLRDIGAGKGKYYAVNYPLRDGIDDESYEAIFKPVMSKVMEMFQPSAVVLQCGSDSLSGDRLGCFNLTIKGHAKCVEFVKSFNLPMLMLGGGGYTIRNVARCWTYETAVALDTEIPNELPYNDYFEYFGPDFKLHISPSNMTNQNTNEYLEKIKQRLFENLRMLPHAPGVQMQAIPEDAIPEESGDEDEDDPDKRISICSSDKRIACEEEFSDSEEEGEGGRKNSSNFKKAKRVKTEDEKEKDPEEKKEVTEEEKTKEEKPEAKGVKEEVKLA

Compound | inhibition [1] | inhibition [2] | inhibition [3] | growth inhibition (GI) (HCT-116 [4]) | inhibition [5] | inhibition [6] | inhibition [7] [%] | inhibition [8] | GI50 (HCT-116 [9]) [nM] | inhibition [10]
CC(C)[C@@H]1NC(=O)[C@]2(C)CSC(=N2)c2csc(n2)CNC(=O)C[C@@H](/C=C/CCSCc2cccs2)OC1=O | inactive | Active | inactive | Active | 80% | Active | 50 | Active | – | –
CC(C)[C@@H]1NC(=O)[C@]2(C)CSC(=N2)c2csc(n2)CNC(=O)C[C@@H](/C=C/CCSCc2ccccn2)OC1=O | inactive | Active | inactive | – | 80% | Active | 50 | Active | 1000 | –
CCCCCCCC(=O)SCC/C=C/[C@@H]1CC(=O)NCc2nc(cs2)C2=N[C@@](C)(CS2)C(=O)N[C@@H](C(C)C)C(=O)O1 [LARGAZOLE] | inactive | – | inactive | – | Active | Active | 50 | Active | 10 | Active
CC(C)[C@@H]1NC(=O)[C@]2(C)CSC(=N2)c2csc(n2)CNC(=O)C[C@@H](/C=C/CCSCc2ccccc2O)OC1=O | inactive | – | inactive | Active | 30% | Active | 50 | Active | – | –
